Compound activity deposited in PubChem by several laboratories.
IMP-1 inhibitor: blocks Pseudomonas aeruginosa IMP-1 metallo-beta-lactamase; purified IMP-1, nitrocefin hydrolysis, epi-absorbance fluorescence; inhibition, % at 5.6 µM; hit rate 0.45% among 290,000;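 active means inhibition above the mean plus 3 SD of all compounds in the same screening run, cut at about 4.5% in these data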;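 further: 0% = IMP-1 with DMSO and 100% = DMSO wells lacking enzyme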
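System: purified recombinant IMP-1 beta-lactamase. Medium: Zinc- and detergent-supplemented HEPES buffer, pH 7.1. Compound: one 5.6 µM dose […]. Schedule: 15 min preincubation plus 25 min reaction at 25 °C. Technique: Epi-absorbance fluorescence, 480 nm excitation, 530 nm emission.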
VIM-2 inh: blocks Pseudomonas aeruginosa VIM-2 metallo-beta-lactamase | purified VIM-2, nitrocefin hydrolysis, epi-absorbance fluorescence | inhibition, % at 5.6 µM | hit rate 0.89% among 290,000 | AID 1527;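 active means inhibition above the mean of all tested compounds plus 3 SD, cutoff set per screening run, cut at about 7.5% in these data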;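 further: red hydrolysis product quenches plate fluorescence so inhibitors raise well fluorescence; 0% = enzyme with DMSO and 100% = DMSO without enzyme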
ASAP1 inh: ASAP1 ArfGAP inhibition | Q9ULH1 | ASAP1-stimulated ARF1 GTP hydrolysis, GDP FP detection | inhibition, % at 16.5 µM | hit rate 0.19% among 360,000; in the data active means inhibition above about 25%;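 further: 0% = vehicle with enzyme and substrate and 100% = no enzyme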
ARFGAP1 inh: rat ARFGAP1 inhibition; inhibition, % at 16.5 µM; hit rate 0.26% among 360,000; Arfgap1-stimulated ARF1 GTP hydrolysis, GDP FP detection;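 active means inhibition above a per-plate limit, mean inhibition of low control wells plus 3 SD, cut at about 25% in these data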;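 further: 0% = DMSO wells with enzyme and 100% = wells lacking Arfgap1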
Target sequence (Q62848 1-136 limits assumed): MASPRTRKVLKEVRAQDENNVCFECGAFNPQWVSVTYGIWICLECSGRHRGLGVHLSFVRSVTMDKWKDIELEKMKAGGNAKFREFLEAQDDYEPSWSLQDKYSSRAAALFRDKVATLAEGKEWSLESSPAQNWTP
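System: truncated rat Arfgap1 GAP domain / Benchmarks: high control wells lacking Arfgap1, low control full reaction with DMSO / Times: compound-enzyme preincubation 20 min, reaction 120 min, detection 60 min, 25 °C / Repeats: one replicate per compound / Also added: human ARF1(Δ1-17)-GTP substrate / Measured by: Tracer-displacement fluorescence polarization with EDTA stop, 620/688 nm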
Calb FLC: affects C. albicans growth with fluconazole | C. albicans CaCi-2 + fluconazole, Alamar Blue growth, 48 h | growth inhibition, % (concentration not given with the values) | hit rate 0.57% among 300,000;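 active means growth inhibition above about 58% in most replicates, limit read from the data, passing the limit was not always enough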;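 further: all wells also contain fluconazole at 8 µg/ml as a sub-toxic cotreatment; 0% = median of DMSO wells and 100% = median of geldanamycin control wells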
PHOSPHO1 block: PHOSPHO1 (human) inhibition; recombinant PHOSPHO1, absorbance phosphatase assay; inhibition, % at 13.3 µM; Q8TCT1; hit rate 1.1% among 290,000; AID 1565; in the data active means inhibition above about 60%
Target sequence (Q8TCT1 whole entry, looked up): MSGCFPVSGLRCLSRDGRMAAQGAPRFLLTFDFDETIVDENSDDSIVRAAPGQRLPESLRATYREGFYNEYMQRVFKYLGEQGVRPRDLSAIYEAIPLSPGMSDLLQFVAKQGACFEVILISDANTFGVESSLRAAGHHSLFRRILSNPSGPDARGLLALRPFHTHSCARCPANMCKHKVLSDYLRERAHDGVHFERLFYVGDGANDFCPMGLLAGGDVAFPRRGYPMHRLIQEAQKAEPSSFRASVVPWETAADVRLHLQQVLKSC
The depositor's hits bear a star; ? = inconclusive; . = no result shown. An excerpt weighted towards active compounds, which were near 2.6% of everything screened.

SMILES	IMP-1 inhibitor	VIM-2 inh	ASAP1 inh	ARFGAP1 inh	Calb FLC	PHOSPHO1 block
COC(=O)c1ccc(NC(=S)NNC(=O)c2ccccc2)cc1	0	-2	-9	12	56	-39
COc1cccc(/C=N/NC(=O)C(=O)Nc2ccccc2OC(F)(F)C(F)F)c1O	-1	-1	5	8	109*	7
Cc1ccccc1-n1c(SCC(=O)c2c(N)n(C)c(=O)n(C)c2=O)nnc1-c1cccnc1	-3	-3	10	4	3	-2
C[C@H](CO)N1C[C@H](C)[C@@H](CN(C)C(=O)Nc2ccccc2)Oc2ncc(-c3ccc(C#N)cc3)cc2C1=O	.	.	1	3	.	.
COc1ccccc1/C=N/NC(=O)c1cccc(OC(F)(F)C(F)F)c1	-4	-4	0	-6	3	12
COc1cccc(-c2nnc3sc(-c4ccco4)nn23)c1	-2	-5	-14	6	4	74*
Cc1ccc(Cn2c(SCC(=O)N/N=C/c3ccc(C)o3)nc3ccccc32)cc1	-2	-4	-10	-5	2	91*
COc1ccc(NC(=O)CCS(=O)(=O)c2ccc(OC)cc2)cc1	-1	-2	-8	14	-12	-1
Cc1ccccc1C(=O)N1CCc2c([nH]c3ccccc23)C1C(F)(F)F (configuration not stated)	-1	-2	9	-4	-4	21
Cc1nc2c(=O)oc3ccccc3c2n1-c1ccccc1	0	4	0	4	92*	3
O=C1/C(=C/c2ccco2)SC(=S)N1c1cccnc1	2	0	-13	-6	7	61*
C=CCn1cc(/C=C/c2cc[n+](C)cc2)c2ccccc21	7.8*	10*	9	-4	71	-8
CCC(C)(C)c1ccc(OCCCC[n+]2ccc(C)cc2)c(C(C)(C)CC)c1	-4	-4	-7	-2	94*	-10
Cc1ccc(NC(=O)NCc2ccco2)cc1[N+](=O)[O-]	.	.	-2	-3	.	.
O=C(CSc1nnc(-c2cccnc2)n1Cc1ccco1)c1ccc2ccccc2c1	-3	-2	6	-10	8	70*
CC(C)C[C@@H]1COc2cccc(NC3CC3)c2S(=O)(=O)N1	.	.	7	14	.	.
COc1ccc(NC(=S)NNC(=O)C(C)n2nc(C)c([N+](=O)[O-])c2C)cc1 (configuration not stated)	-5	-3	-14	-4	-21	68*
CCOC(=O)c1c(-c2ccco2)csc1N	0	-1	2	-3	?	80*
CC(C)(C)NC(=O)C(c1ccccc1F)n1c(=O)c(-c2cc3ccccc3[nH]2)nc2ccccc21 (configuration not stated)	.	.	4	9	.	.
C[C@@H]1CNCCN1c1ccc(N2CCN(Cc3ccccc3)[C@@H](C)C2)c(C#N)c1	.	.	0	7	.	.
Cc1cc(Oc2ccccc2)nc(SCC(=O)Nc2ccc(Cl)cc2Cl)n1	46*	-5	6	12	7	9
Cc1cc(CN2CCN(c3ncc(Cc4ccccc4)cn3)CC2)cc(C)c1O	.	.	-4	2	.	.
CC(=O)N(O)c1ccc(C=Cc2ccccc2)cc1	.	.	-2	6	.	.
Cc1nn(C(C)C(=O)NNC(=S)Nc2ccc(F)cc2)c(C)c1[N+](=O)[O-] (configuration not stated)	-6	-4	-13	2	-28	72*
Cc1ccc(Cl)cc1N1CCN(C(=O)c2cc3c(=O)[nH]c4ccccc4c3n2C)CC1	-2	-2	9	-1	-3	0
SMILES	IMP-1 inhibitor	VIM-2 inh	ASAP1 inh	ARFGAP1 inh	Calb FLC	PHOSPHO1 block
CCCCCC(=O)Nc1nc(C)c(-c2csc(Nc3cc(Cl)ccc3C)n2)s1	12*	-6	8	6	-4	70*
COC(=O)[C@]12C[C@H](CC(=O)NCC34CC5CC(CC(C5)C3)C4)C(=O)N(Cc3ccccc3)C1=C[C@H](C(C)(C)C)O[C@@H]2C	.	.	13	-5	.	.
CCOC(=O)/C(C(N)=NCC(C)C)=C(/O)c1ccccc1	-3	-2	-8	-6	3	61*
COc1ccc(-c2nnc(NC(=O)c3cc(Cl)ccc3Cl)o2)cc1	-3	-3	-9	-6	83*	4
CC1CCC(C(C)C)C(OC(=O)C[n+]2cc(-c3ccc(Cl)cc3)n3c2CCCCC3)C1 (configuration not stated)	-2	1	0	2	95*	32
Nn1c(COc2cccc(Br)c2)nnc1SCC(=O)NCC1CCCO1 (configuration not stated)	.	.	-3	-3	.	.
S=C(Nc1ccccc1)Nc1nc2ccccc2n1CCOc1ccc(Cl)cc1	0	-2	-11	3	92*	-10
Cc1cc(NCCCO)n2c(nc3ccccc32)c1C#N	-2	6	1	3	0	10
CC(C)(C)c1ccc(C(=O)CCCSC2=C(C#N)C(c3ccco3)C3=C(CCCC3=O)N2)cc1 (configuration not stated)	-3	-2	10	-9	.	71*
CCCn1cc(CCC(=O)Nc2ccc(Oc3cccnc3)cc2)c2ccccc21	.	.	4	4	.	.
CC(Oc1ccc2c3c(c(=O)oc2c1)CCCC3)C(=O)NCC(O)c1ccccc1 (configuration not stated)	-1	5	-7	-8	1	26
CSCCc1nc(SCC(=O)Nc2nnc(C)s2)[nH]c1C	-5	-1	-11	13	-3	68*
COc1ccc(C)cc1NC(=O)NCc1ccco1	-2	-1	-5	-1	16	61*
CCCCS(=O)(=O)N1CCCc2nc(-c3ccc(OC)cc3)ccc21	.	.	-1	5	.	.
COC(=O)C1=C(C)Nc2sc(C(N)=O)c(N)c2C1c1ccncc1 (configuration not stated)	0	4	-15	8	-2	-8
Cc1cc(C)n2cc(CSCc3ccccc3)nc2n1	-3	2	-4	-6	13	-1
COc1ccc(CNS(=O)(=O)c2cc(Br)ccc2Br)c(OC)c1	.	.	-3	-3	.	.
COC(=O)c1cccc(Nc2c3c(nc4ccccc24)CCC3)c1	-3	8.1*	14	4	61	27
CC(Nc1c([N+](=O)[O-])c(=O)oc2ccccc12)c1ccccc1 (configuration not stated)	-1	0	-17	5	-28	61*
COc1cc(/C=C2\C(=O)NN(c3ccc(C)cc3)C2=O)cc([N+](=O)[O-])c1O	-2	0	10	-3	-36	34
COC(=O)c1cc2c(c3c4cc(F)ccc4n(S(=O)(=O)c4ccc(C)cc4)c13)C(=O)N(Cc1ccc(C(F)(F)F)cc1)C2	.	.	-5	-2	.	.
CC(N)C(=O)NC(CO)C(O)C(N)C=O (configuration not stated)	.	.	2	1	.	.
CC(=O)Nc1ccc(C(=O)OCCCOC(=O)c2ccc(NC(C)=O)cc2)cc1	-1	0	3	1	3	48
